Structures are written as SMILES. Active and inactive are the calls of the source. The calls are words filed in the database; no cut-off is given here. Where only a bound is given, the exact number is not on record here.

A word on the Ki: it is a measure of affinity in units of concentration, obtained from inhibition or displacement. Higher therefore signals lower affinity. The IC50 is the concentration at which inhibition is half-maximal. Usually ED50 stands for the dose that gives a 50% effect, or the effect in half of the subjects.

Assay [1] concerns the target Kappa-type opioid receptor (Cavia porcellus) (UniProt P41144). In words: Potency index, ratio of LP1 Ki to compound Ki for KOR in guinea pig brain membranes. Format: cell membranes. As to conditions: Membrane.
The species entered for assay [2] is Rattus norvegicus. The assay can be described thus: Ratio of Ki for DOR in rat brain membranes to Ki for MOR in rat brain membranes. Format: cell membranes. In outline:
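Ratio of Ki values: DOR Ki (rat brain, [3H]-DPDPE, 2 nM) divided by MOR Ki (rat brain, [3H]-DAMGO, 1 nM), both from 45 min, 35 °C competition binding in 50 mM Tris-HCl pH 7.4.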

Assay [3] has as its target Delta-type opioid receptor (Rattus norvegicus, UniProt P33533). In words: Displacement of [3H]-DPDPE from DOR in rat brain membranes by liquid scintillation counting analysis. Format: cell membranes, Membrane. In a few lines: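 Rat brain membranes at 0.5 mg/ml protein, 45 min at 35 °C with 2 nM [3H]-DPDPE in 50 mM Tris-HCl pH 7.4. Competitor range 10^-11 to 10^-5 M. Nonspecific binding with 10 μM naloxone. Filtered through PEI-soaked GF/B, scintillation counted. Ki derived; three separate experiments in duplicate.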

Assay [4] can be described thus: Ratio of Ki for KOR in guinea pig brain membranes to Ki for MOR in rat brain membranes. Type of assay: cell membranes. In outline: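 Ratio of KOR Ki (guinea pig brain, 1 nM [3H]-(+)-U69,593, 30 min at 30 °C) to MOR Ki (rat brain, 1 nM [3H]-DAMGO, 45 min at 35 °C).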
Assay [5] deals with mu/kappa opioid receptor (Cavia porcellus, UniProt P41144+P97266). In words: Agonist activity at MOR/KOR in Dunkin-Hartley guinea pig ileum assessed as inhibition of electrically induced contractions after 5 mins. In a few lines:
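Guinea pig ileum longitudinal muscle/myenteric plexus strips from male guinea pigs (200–300 g), 2 g load. Transmural single pulses 0.1 Hz, 0.3 ms, 200 mA. After 60–90 min equilibration in Krebs, compounds added cumulatively, at least 5 min each. Percent inhibition of contraction; IC50 by linear regression of log concentration–effect curves, at least three trials.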

The nature of assay [6]: Agonist activity at DOR in CD-1 mouse vasa deferentia assessed as inhibition of electrically induced contractions after 5 mins. In a few lines:
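Mouse vas deferens at 0.5 g tension; after equilibration, pulses 20 Hz, 0.5 ms, 1 s duration every 40 s. After 60 min equilibration in Krebs, cumulative compound additions, minimum 5 min apart. Contraction inhibition as percent of baseline; IC50 from linear regression of log concentration–effect curves, at least three trials.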

Assay [7] has as its target Kappa-type opioid receptor (Cavia porcellus, UniProt P41144). In words: Displacement of [3H]-(+)-U69,593 from KOR in guinea pig brain membranes by liquid scintillation counting analysis. Format: cell membranes, Membrane. In outline:
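Guinea pig brain membranes (0.5 mg/ml) incubated 30 min at 30 °C with 1 nM [3H]-(+)-U69,593. Compounds tested from 10^-11 to 10^-5 M. Nonspecific binding with 10 μM unlabeled naloxone. GF/B filtration, liquid scintillation counting. Ki calculated; means of three experiments, each in duplicate.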
In general terms: Loss of bound radioactivity is the signal in a displacement assay; it reports binding, not function.

For assay [8], the target named is Mu-type opioid receptor (Rattus norvegicus, UniProt P33535). In words: Displacement of [3H]-DAMGO from MOR in rat brain membranes by liquid scintillation counting analysis. Type of assay: cell membranes, Membrane. In a few lines:
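Rat brain membranes, 0.4 mg/ml protein, incubated 45 min at 35 °C with 1 nM [3H]-DAMGO in 50 mM Tris-HCl pH 7.4. Filtration on PEI-presoaked GF/B filters, scintillation counting. Ki calculated; three experiments, each in duplicate.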

Assay [9] is filed under the species Mus musculus. The assay can be described thus: Antagonist activity at DOR in CD-1 mouse vasa deferentia assessed as inhibition of electrically induced contractions after 5 mins by measuring ratio of IC50 for test compounds in presence and absence of […]. In outline: (§1)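 Isolated tissue (ileum for MOR/KOR, vas deferens for DOR) pre-incubated with a 1 μM selective antagonist (NLX or NTI 20 min; norBNI 30 min), then agonist curves repeated. Ke from ratio of IC50 with and without antagonist, by single dose method. Mean ± SEM of four independent tissues.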

For assay [10], the system named is Rattus norvegicus. In words: Antinociceptive activity in rat assessed as reduction in response to heat administered ip measured 240 mins post dose by tail-flick test. Type of assay: functional, organism-based. A general note: Hot-plate and tail-flick tests time the reaction to a heat stimulus.
The target of assay [11] is Kappa-type opioid receptor (Cavia porcellus) (UniProt P41144). The assay can be described thus: Antagonist activity at KOR in Dunkin-Hartley guinea pig ileum assessed as inhibition of electrically induced contractions after 5 mins by measuring ratio of IC50 for test compounds in presence and absence of nBNI. In outline:
as §1

For assay [12], the species on record is Rattus norvegicus. The assay can be described thus: Antinociceptive activity in rat assessed as reduction in response to heat pretreated with naloxone for 30 mins prior to compound treatment by tail-flick test. Type of assay: functional.
Assay [13] addresses Mu-type opioid receptor (Cavia porcellus) (UniProt P97266). The assay can be described thus: Antagonist activity at MOR in Dunkin-Hartley guinea pig ileum assessed as inhibition of electrically induced contractions after 5 mins by measuring ratio of IC50 for test compounds in presence and absence of NLX. In a few lines: as §1
The subject of assay [14] is Rattus norvegicus. The assay can be described thus: Antinociceptive activity in rat assessed as reduction in response to heat administered ip measured 60 mins post dose by tail-flick test. Type of assay: functional.
Assay [15] concerns Rattus norvegicus. In words: Antinociceptive activity in rat assessed as reduction in response to heat administered ip measured 45 to 180 mins post dose by tail-flick test. Type of assay: functional, organism-based.

Sequence of Mu-type opioid receptor (P33535 whole entry): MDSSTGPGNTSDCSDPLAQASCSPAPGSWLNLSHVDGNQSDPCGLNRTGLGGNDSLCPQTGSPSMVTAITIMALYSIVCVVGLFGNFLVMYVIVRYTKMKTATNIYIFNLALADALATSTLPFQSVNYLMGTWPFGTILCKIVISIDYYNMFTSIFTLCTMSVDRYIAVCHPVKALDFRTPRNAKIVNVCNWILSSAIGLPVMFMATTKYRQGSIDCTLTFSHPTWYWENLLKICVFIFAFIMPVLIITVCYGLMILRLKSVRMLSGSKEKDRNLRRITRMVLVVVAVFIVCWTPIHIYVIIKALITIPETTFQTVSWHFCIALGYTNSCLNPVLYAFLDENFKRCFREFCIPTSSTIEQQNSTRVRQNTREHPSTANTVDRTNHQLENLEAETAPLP
Sequence of Kappa-type opioid receptor (P41144 whole entry): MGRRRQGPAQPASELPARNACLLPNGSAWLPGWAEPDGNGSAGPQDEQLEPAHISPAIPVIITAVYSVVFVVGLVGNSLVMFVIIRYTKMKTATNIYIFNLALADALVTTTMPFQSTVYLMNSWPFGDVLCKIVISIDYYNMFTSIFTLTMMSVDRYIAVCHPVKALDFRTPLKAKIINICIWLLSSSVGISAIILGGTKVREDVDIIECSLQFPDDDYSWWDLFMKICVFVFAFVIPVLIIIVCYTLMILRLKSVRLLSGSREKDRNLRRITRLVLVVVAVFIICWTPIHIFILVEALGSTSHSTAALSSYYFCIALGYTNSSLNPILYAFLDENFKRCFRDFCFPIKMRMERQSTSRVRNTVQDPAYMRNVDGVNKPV
Sequence of Kappa-type opioid receptor (Cavia porcellus) (P41144 whole entry): as above
Sequence of Delta-type opioid receptor (P33533 whole entry): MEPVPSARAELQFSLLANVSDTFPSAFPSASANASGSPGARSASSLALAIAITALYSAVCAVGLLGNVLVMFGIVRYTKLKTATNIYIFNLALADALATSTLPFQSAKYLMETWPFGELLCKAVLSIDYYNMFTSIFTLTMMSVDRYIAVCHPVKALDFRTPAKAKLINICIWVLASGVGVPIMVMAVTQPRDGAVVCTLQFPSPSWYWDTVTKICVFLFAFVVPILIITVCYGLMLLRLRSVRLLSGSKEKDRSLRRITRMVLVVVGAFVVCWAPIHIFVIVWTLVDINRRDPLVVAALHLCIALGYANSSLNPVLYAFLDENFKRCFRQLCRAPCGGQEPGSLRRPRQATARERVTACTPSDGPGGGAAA
Sequence of Mu-type opioid receptor (Cavia porcellus) (P97266 whole entry): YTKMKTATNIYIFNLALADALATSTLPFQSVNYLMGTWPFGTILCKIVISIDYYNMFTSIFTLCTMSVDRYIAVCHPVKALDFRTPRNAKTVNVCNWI

With `C[C@H]1[C@H]2Cc3ccc(O)cc3[C@]1(C)CCN2CC(C)(O)c1ccccc1` (stereo partly specified), the Ratio Ki in [1] turned out to be 10; in assay [2] it was 2.66; in [4] it was 0.17. For the same compound, the inhibitory constant (Ki) in assay [3] stood at 160 nM; in [7] it was 10.5 nM; in assay [8] it was 60 nM. For the same compound, the IC50 was determined as 194.4 nM in [5] and 794 nM in assay [6].

Turning to `C[C@H]1[C@H]2Cc3ccc(O)cc3[C@]1(C)CCN2C[C@H](O)c1ccccc1`, the Ratio Ki is 15 in assay [1], 3.88 in assay [2] and 2.95 in assay [4]. Besides, the values for the Ke in [9], in assay [11] and in assay [13] were 4 nM, 20 nM and 35 nM, respectively. For the same compound, the Activity result in assay [10] is “Dose-dependent effect”. For the same compound, the results for the Ki in assay [3], in [7] and in assay [8] were 9.6 nM, 7.3 nM and 2.47 nM, respectively. Besides, the concentration for half-maximal inhibition (IC50) came out at 49.2 nM in assay [5] and 10.8 nM in assay [6]. For the same compound, the result in assay [12] was inactive.

Consider `CN1CC[C@]23c4c5ccc(O)c4O[C@H]2[C@@H](O)C=C[C@H]3[C@H]1C5`, for which the result in [14] was inactive.

As to `C[C@H]1[C@H]2Cc3ccc(O)cc3[C@]1(C)CCN2C[C@@H](O)c1ccccc1`, the Ratio Ki in assay [1] came out at 49; in assay [2], 1.6; in assay [4], 4.44. Further, the Ke in assay [9] came to 5.4 nM; in [11], 9 nM; in [13], 21 nM. Further, in assay [10], the Activity result is “Dose-dependent effect”. Also, the Ki in assay [3] came to 0.8 nM; in assay [7], 2.22 nM; in assay [8] it was 0.5 nM. In addition, the IC50 in assay [5] turned out to be 9.9 nM; in [6], 11.8 nM. Also, the result in assay [12] was inactive.

As to `C[C@H]1[C@H]2Cc3ccc(O)cc3[C@]1(C)CCN2CCC(=O)Nc1ccccc1`, the values for the Ratio Ki in assay [2] and in assay [4] were 33.8 and 132, respectively. The Ke in [11] was 10.8 nM; in assay [13], 2.3 nM. In addition, the results for the concentration for half-maximal inhibition (IC50) in [5] and in assay [6] were 1.9 nM and 1240 nM, respectively.

On to `COC(CN1CC[C@@]2(C)c3cc(O)ccc3C[C@@H]1[C@@H]2C)c1ccccc1` (stereo partly specified), for which the Ratio Ki in [1] was 7; in assay [2], 6.1; in assay [4], 14.1. Moreover, the Ke in assay [9] is 3.9 nM; in assay [11], more than 3000 nM; in assay [13] it was 19 nM. Also, in assay [14] (1 h), the ED50 stood at 0.9 mg/kg. Besides, the Activity entry in assay [10] was “Dose-dependent effect”. The Ki in [3] worked out at 6.6 nM; in assay [7], 15.2 nM; in assay [8], 1.08 nM. The IC50 in assay [5] is 21.5 nM; in assay [6], 4.4 nM. In assay [12], the outcome was inactive. The result in [15] was Active.

The values are drawn from ChEMBL document CHEMBL4052787, “Development of novel LP1-based analogues with enhanced delta opioid receptor profile” (Bioorg Med Chem, 2017).
